Results taken from ChEMBL document CHEMBL1155847, “Novel indoline-based acyl-CoA:cholesterol acyltransferase inhibitor with antiperoxidative activity: improvement of physicochemical properties and biological activities by introduction of carboxylic acid” (J Med Chem, 2008).
Blank lines part the entries; values can stand above or below the compound they belong to. Active and inactive are the calls of the source. The calls are words filed in the database; no cut-off is given here.

Assays:
[1] = biological target: T1, Acyl-CoA:cholesterol acyltransferase (Oryctolagus cuniculus, UniProt Q95214); test: Inhibition of normocholesterolemic rabbit liver ACAT
T1 sequence (Q95214 whole entry): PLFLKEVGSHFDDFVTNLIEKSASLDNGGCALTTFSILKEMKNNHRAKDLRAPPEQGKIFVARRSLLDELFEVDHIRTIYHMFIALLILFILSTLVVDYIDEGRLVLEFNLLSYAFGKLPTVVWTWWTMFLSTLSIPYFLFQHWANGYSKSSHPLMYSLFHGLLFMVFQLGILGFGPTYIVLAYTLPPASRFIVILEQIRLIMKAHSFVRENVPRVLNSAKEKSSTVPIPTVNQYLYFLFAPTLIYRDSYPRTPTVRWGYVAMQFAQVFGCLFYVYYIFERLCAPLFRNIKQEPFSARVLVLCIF
Procedure, shortened: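 Liver from normocholesterolemic male Japanese White rabbits homogenized in sucrose/phosphate/EDTA/dithioerythritol buffer pH 7.4. Microsomes collected by 12000g then 105000g spins. Then 30 nmol [1-¹⁴C]oleoyl-CoA added, 20 min at 37 °C. Cholesteryl ester extracted and separated by TLC.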

[2] = AUC in Sprague-Dawley rat at 10 mg/kg, po; type: ADME, organism-based; design: dose 10 mg/kg, route oral; settings: plasma
Procedure, shortened: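 Male SD rats, 6-7 weeks, fasted overnight, n = 3; single oral 10 mg/kg dose suspended in 5% arabic gum. Jugular-vein heparinized blood at 0.5, 1, 3, 5, 8, 24 h; plasma free-form compound by HPLC. AUC taken over 24 h.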

Brain = test: Antiperoxidative activity in Sprague-Dawley rat brain assessed as inhibition of malonaldehyde level; type: functional, tissue-based
Procedure, shortened: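 Cerebral cortex from male SD rats (6 weeks) homogenized in ice-cold 50 mM PBS pH 7.4, spun 1300g. Supernatant incubated 37 °C, 30 min with vehicle or compound. Stopped with 20% TCA; thiobarbituric acid reaction at 100 °C, 15 min; MDA read at 532 nm, less pre-assay MDA. Duplicate assay, n = 2.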

[3] = biological target: T2, Sterol O-acyltransferase 1 (Homo sapiens, UniProt P35610); test: Inhibition of ACAT-mediated esterified cholesterol accumulation in human THP1 cells exposed to acetyl-LDL during differentiation assessed as effect on foam cell formation; type: cell-based, THP-1
T2 sequence (P35610 whole entry): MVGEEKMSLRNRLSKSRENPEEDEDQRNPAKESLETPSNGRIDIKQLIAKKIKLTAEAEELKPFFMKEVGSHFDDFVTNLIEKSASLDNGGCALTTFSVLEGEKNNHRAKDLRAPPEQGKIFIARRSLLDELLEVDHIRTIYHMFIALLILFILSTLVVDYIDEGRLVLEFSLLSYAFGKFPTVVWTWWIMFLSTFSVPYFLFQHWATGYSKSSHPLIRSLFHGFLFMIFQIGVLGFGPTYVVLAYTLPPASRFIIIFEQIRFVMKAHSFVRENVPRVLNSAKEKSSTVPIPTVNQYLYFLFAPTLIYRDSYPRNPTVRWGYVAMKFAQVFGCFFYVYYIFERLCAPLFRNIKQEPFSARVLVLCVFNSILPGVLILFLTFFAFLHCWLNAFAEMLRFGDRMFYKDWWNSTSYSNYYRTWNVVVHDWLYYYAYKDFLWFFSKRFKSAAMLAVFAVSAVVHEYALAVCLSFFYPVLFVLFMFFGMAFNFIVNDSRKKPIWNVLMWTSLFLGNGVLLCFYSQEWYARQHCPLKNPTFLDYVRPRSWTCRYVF

[4] = Solubility in water at pH 7.0; type: physicochemical
Procedure, shortened: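 6 mg of compound shaken 30 min at room temperature in 3 mL 1/15 M potassium phosphate buffer pH 7.0, centrifuged and filtered (0.45 µm). Filtrate concentration by HPLC.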

[5] = Distribution coefficient, log D at pH 7.0; type: physicochemical; settings: octanol/water
Procedure, shortened: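 5 mg of compound in 5 mL octanol shaken 30 min at room temperature with 5 mL 1/15 M potassium phosphate buffer pH 7.0, then centrifuged. Both phases quantified by HPLC. log D taken as log of the octanol/buffer concentration ratio.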

Plasma = test: Inhibition of LDL oxidation in genetically hypercholesterolemic KHC rabbit plasma assessed as malonaldehyde level after 1 hr; type: functional, cell-free; settings: Oryctolagus cuniculus
Procedure, shortened: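 LDL fraction isolated from plasma of male KHC rabbits and oxidized with CuSO₄ 5 µM at 37 °C for 1 h with vehicle or compound. Oxidation read as MDA. IC50 from duplicate tubes per concentration; n = 4.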

[6] = Inhibition of lipid peroxidation in genetically hypercholesterolemic KHC rabbit serum assessed as malonaldehyde level after 4 hrs; type: functional, cell-free; settings: Oryctolagus cuniculus
Procedure, shortened: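 Heparinized ear-artery plasma from KHC rabbits (2.4-2.7 kg) incubated with CuSO₄ 2 mM at 37 °C for 4 h with vehicle or compound. Lipid peroxide measured as MDA by kit. IC50 from duplicate tubes; n = 2.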

[7] = biological target: Phosphatidylcholine-sterol acyltransferase (Rattus norvegicus) (UniProt P18424); test: Inhibition of rat LCAT up to 10 uM
Phosphatidylcholine-sterol acyltransferase (Rattus norvegicus), sequence (P18424 whole entry, looked up): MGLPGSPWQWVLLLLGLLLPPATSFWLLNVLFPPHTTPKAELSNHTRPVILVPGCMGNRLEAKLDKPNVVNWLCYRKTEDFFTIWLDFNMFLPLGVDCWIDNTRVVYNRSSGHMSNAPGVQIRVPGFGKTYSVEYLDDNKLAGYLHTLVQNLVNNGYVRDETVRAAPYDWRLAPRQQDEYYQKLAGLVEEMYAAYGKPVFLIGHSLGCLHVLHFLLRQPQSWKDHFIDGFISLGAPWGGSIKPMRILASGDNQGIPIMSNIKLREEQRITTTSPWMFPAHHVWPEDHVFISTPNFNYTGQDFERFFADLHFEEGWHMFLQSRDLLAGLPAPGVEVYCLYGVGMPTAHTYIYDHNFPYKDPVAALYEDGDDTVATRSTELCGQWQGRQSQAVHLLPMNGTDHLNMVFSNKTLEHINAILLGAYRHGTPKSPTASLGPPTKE

SMILES: CCCCCCCCN1CCc2c(C)c(CN)c(C)c(NC(=O)C(C)(C)C)c21.Cl.Cl
solubility [4]: 857 µg/mL | logD [5]: 2.3

SMILES: CCCCCCCCN1CCc2c(C)cc(C)c(NC(=O)C(C)(C)C)c21.Cl
solubility [4]: 0.08 µg/mL | logD [5]: 6.2

SMILES: CCCCCCCCN1CCc2c(C)cc(C)c(NC(=O)C(C)(C)CCC(=O)O)c21.Cl
solubility [4]: 401 µg/mL | logD [5]: 3

SMILES: CCCCCCCCN1CC(CCC(=O)O)c2c(C)cc(C)c(NC(=O)C(C)(C)C)c21.Cl (configuration not stated)
solubility [4]: 355 µg/mL | logD [5]: 3.5

The next lines start with the values.

IC50 [1]: 5 µM | AUC [2]: 1700 ng·h/mL | IC50 (Brain): 4.2 µM | IC50 [3]: 3.6 µM
SMILES: CCCCCCCCN1CC(CCC(=O)O)c2c(C)cc(C)c(NC(=O)C(C)(C)C)c21 (configuration not stated)

IC50 (Plasma): 132 µM | IC50 [6]: 21.6 µM
SMILES: CC(C)(Sc1cc(C(C)(C)C)c(O)c(C(C)(C)C)c1)Sc1cc(C(C)(C)C)c(O)c(C(C)(C)C)c1 [PROBUCOL]

Activity [7]: inactive
SMILES: CCCCCCCCN1CCc2c(C)c(CC(=O)O)c(C)c(NC(=O)C(C)(C)C)c21

IC50 [1]: 7.6 µM | IC50 [3]: 1.5 µM
SMILES: CC(C)c1cc(C(C)C)c(CC(=O)NS(=O)(=O)Oc2c(C(C)C)cccc2C(C)C)c(C(C)C)c1 [AVASIMIBE]
